Test results published in ChEMBL document CHEMBL1146566, “Antioxidant chalcone glycosides and flavanones from Maclura (Chlorophora) tinctoria” (J Nat Prod, 2003).
Calls of active or inactive are those of the source. No cut-off for these calls is given here.

Key:
[1] = Antioxidant activity assessed as trolox equivalents of ABTS radical scavenging activity by TEAC assay; format: functional
Outline: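 ABTS radical cation made from 7 mM ABTS and 2.45 mM potassium persulfate, 12 h dark at room temperature, diluted in PBS pH 7.4 to A734 0.70, equilibrated at 30 °C. Samples in methanol at 0.3–2 mM stock levels, 10 μL plus 1 mL ABTS. % inhibition of A734 versus methanol blank plotted against concentration, in triplicate. TEAC = Trolox concentration equivalent to 1 mM compound; quercetin as reference.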

[2] = Antioxidant activity assessed as autoxidation of linoleic acid by beta-carotene autoxidation assay; format: functional
Outline: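 Linoleic acid (20 mg), Tween 20 (200 mg) and β-carotene (2 mg in 10 mL CHCl3) mixed, CHCl3 removed, 50 mL oxygen-saturated water added. Samples oxidised at 50 °C for 3 h, A470 read at intervals. AA = [1 − (A0 − At)/(A00 − A0t)] × 100 versus no-compound control, reported at 60 and 120 min; BHT as control substance.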

Row | Compound | Activity [1] [mM] | Activity [2]
1 | O=C(/C=C/c1ccc(O)cc1)O[C@H]1[C@H](Oc2ccc(C(=O)/C=C/c3ccc(O)cc3)c(O)c2O)O[C@H](CO)[C@@H](O)[C@@H]1O | 1.93 | Active
2 | CC(C)=CCc1c(O[C@@H]2O[C@H](CO)[C@@H](O)[C@H](O)[C@H]2O)ccc(C(=O)/C=C/c2ccc(O)cc2)c1O | 2.26 | Active
3 | O=C1C[C@@H](c2ccc(O)cc2)Oc2cc(O)cc(O)c21 | 0.77 | –
4 | CC(=O)O[C@H]1[C@H](Oc2ccc(C(=O)/C=C/c3ccc(O)cc3)c(O)c2O)O[C@H](COC(=O)/C=C/c2ccccc2)[C@@H](O)[C@@H]1O | 1.6 | Active
5 | O=C1C[C@@H](c2ccc(O)c(O)c2)Oc2cc(O[C@@H]3O[C@H](CO)[C@@H](O)[C@H](O)[C@H]3O)cc(O)c21 | 1.26 | –
6 | O=c1c(O)c(-c2ccc(O)c(O)c2)oc2cc(O)cc(O)c12 | 2.6 | –
7 | O=C1C[C@@H](c2ccc(O[C@@H]3O[C@H](CO)[C@@H](O)[C@H](O)[C@H]3O)cc2)Oc2cc(O)cc(O)c21 | 0.782 | –
8 | CC(=O)OC[C@H]1O[C@@H](Oc2ccc(C(=O)/C=C/c3ccc(O)cc3)c(O)c2O)[C@H](OC(=O)/C=C/c2ccc(O)cc2)[C@@H](O)[C@@H]1O | 1.71 | Active
